Test results published in ChEMBL document CHEMBL2384906, “Biological activity, design, synthesis and structure activity relationship of some novel derivatives of curcumin containing sulfonamides” (Eur J Med Chem, 2013).
Converted amounts (≈) assume the structure as drawn.

Assays:
Pseudomonas aeruginosa [1] = assay: Antimicrobial activity against Pseudomonas aeruginosa ATCC 15499 assessed as diameter of inhibition zone at 40 uM after 24 hrs by Kirby -Baur disc diffusion method; type: functional; details: ATCC 15499, 24 h, read-out: DIZ
Summary of the method: (§1)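 Kirby-Bauer disc diffusion was used. Acetone stocks (160 µM) were serially doubled down to 80, 40 and 20 µM. 4 µL of each went onto 5 mm sterile paper discs, which were dried 30 min at 50 °C. Inoculum was 1.5 × 10⁸ CFU/mL diluted to 3 × 10² CFU/mL, and 50 µL was spread on Mueller-Hinton agar. After 24 h at 37 °C the inhibition-zone diameter was measured. Ciprofloxacin served as positive control.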

Escherichia coli [2] = assay: Antimicrobial activity against Escherichia coli ATCC 35218 assessed as diameter of inhibition zone at 40 uM after 24 hrs by Kirby -Baur disc diffusion method; type: functional; details: ATCC 35218, 24 h, read-out: DIZ; summary of the method: as §1
HCT-116 = assay: Cytotoxicity against human HCT116 cells after 24 hrs by MTT assay; type: functional, cell-based
Summary of the method: (§2)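 The MTT assay seeded 5 × 10⁴ cells per well and grew them 24 h in RPMI 1640 with compound at 2.5–200 µM. Medium without cells was the blank and adriamycin the positive control. MTT was added for 4 h at 37 °C, formazan was solubilised, and absorbance was read at 570 nm. IC50 is the concentration that cuts viability 50% against untreated cells.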

Pseudomonas aeruginosa [3] = assay: Antimicrobial activity against Pseudomonas aeruginosa ATCC 15499 assessed as diameter of inhibition zone at 20 uM after 24 hrs by Kirby -Baur disc diffusion method; type: functional; details: ATCC 15499, 24 h, read-out: DIZ; summary of the method: as §1
Staphylococcus aureus [4] = assay: Antimicrobial activity against Staphylococcus aureus ATCC 11632 assessed as diameter of inhibition zone at 20 uM after 24 hrs by Kirby -Baur disc diffusion method; type: functional; details: ATCC 11632, 24 h, read-out: DIZ; summary of the method: as §1
Aspergillus niger [5] = assay: Antifungal activity against Aspergillus niger MTCC 1108 assessed as zone of inhibition at 20 uM after 48 hrs by disc diffusion method; type: functional; details: MTCC 1108, 48 h, read-out: IZ
Summary of the method: (§3)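 Spores from 4-day potato dextrose agar cultures, suspended in sterile water at 1.5 × 10⁵ CFU/mL. 0.2 mL was spread on potato dextrose agar. 5 mm filter-paper discs soaked with test compound were laid on the lawn. Incubation was 48 h at 28 °C, then the inhibition zone was measured in mm. Fluconazole was the positive control and acetone the negative control.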

Escherichia coli [6] = assay: Antimicrobial activity against Escherichia coli ATCC 35218 after 24 hrs by broth micro serial dilution method; type: functional; details: ATCC 35218, 24 h
Summary of the method: (§4)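 This was broth microdilution in autoclaved Mueller-Hinton broth. 150 µL of compound per well was serially diluted […], and 50 µL of test organism was added. Plates were incubated 24 h at 37 °C and optical density was read.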

Curvularia lunata [7] = assay: Antifungal activity against Curvularia lunata MTCC 581 after 48 hrs; type: functional; details: MTCC 581, 48 h
HeLa = assay: Cytotoxicity against human HeLa cells after 24 hrs by MTT assay; type: functional, cell-based; summary of the method: as §2
Bacillus cereus [8] = assay: Antimicrobial activity against Bacillus cereus MTCC 7350 assessed as diameter of inhibition zone at 80 uM after 24 hrs by Kirby -Baur disc diffusion method; type: functional; details: MTCC 7350, 24 h, read-out: DIZ; summary of the method: as §1
Aspergillus flavus [9] = assay: Antifungal activity against Aspergillus flavus MTCC 1021 assessed as zone of inhibition at 80 uM after 48 hrs by disc diffusion method; type: functional; details: MTCC 1021, 48 h, read-out: IZ; summary of the method: as §3
Salmonella typhi [10] = assay: Antimicrobial activity against Salmonella typhi ATCC 23564 assessed as diameter of inhibition zone at 40 uM after 24 hrs by Kirby -Baur disc diffusion method; type: functional, Salmonella enterica subsp. enterica serovar Typhi; details: Salmonella enterica, ATCC 23564, 24 h; read-out: DIZ
Bacillus cereus [11] = assay: Antimicrobial activity against Bacillus cereus MTCC 7350 assessed as diameter of inhibition zone at 20 uM after 24 hrs by Kirby -Baur disc diffusion method; type: functional; details: MTCC 7350, 24 h, read-out: DIZ; summary of the method: as §1
Pseudomonas aeruginosa [12] = assay: Antimicrobial activity against Pseudomonas aeruginosa ATCC 15499 after 24 hrs by broth micro serial dilution method; type: functional; details: ATCC 15499, 24 h; summary of the method: as §4
Aspergillus flavus [13] = assay: Antifungal activity against Aspergillus flavus MTCC 1021 assessed as zone of inhibition at 20 uM after 48 hrs by disc diffusion method; type: functional; details: MTCC 1021, 48 h, read-out: IZ; summary of the method: as §3
Pseudomonas aeruginosa [14] = assay: Antimicrobial activity against Pseudomonas aeruginosa ATCC 15499 assessed as diameter of inhibition zone at 80 uM after 24 hrs by Kirby -Baur disc diffusion method; type: functional; details: ATCC 15499, 24 h, read-out: DIZ; summary of the method: as §1
Aspergillus flavus [15] = assay: Antifungal activity against Aspergillus flavus MTCC 1021 assessed as zone of inhibition at 40 uM after 48 hrs by disc diffusion method; type: functional; details: MTCC 1021, 48 h, read-out: IZ; summary of the method: as §3
Bacillus cereus [16] = assay: Antimicrobial activity against Bacillus cereus MTCC 7350 after 24 hrs by broth micro serial dilution method; type: functional; details: MTCC 7350, 24 h; summary of the method: as §4
Staphylococcus aureus [17] = assay: Antimicrobial activity against Staphylococcus aureus ATCC 11632 assessed as diameter of inhibition zone at 80 uM after 24 hrs by Kirby -Baur disc diffusion method; type: functional; details: ATCC 11632, 24 h, read-out: DIZ; summary of the method: as §1
Bacillus cereus [18] = assay: Antimicrobial activity against Bacillus cereus MTCC 7350 assessed as diameter of inhibition zone at 40 uM after 24 hrs by Kirby -Baur disc diffusion method; type: functional; details: MTCC 7350, 24 h, read-out: DIZ; summary of the method: as §1
Escherichia coli [19] = assay: Antimicrobial activity against Escherichia coli ATCC 35218 assessed as diameter of inhibition zone at 20 uM after 24 hrs by Kirby -Baur disc diffusion method; type: functional; details: ATCC 35218, 24 h, read-out: DIZ; summary of the method: as §1
HepG2 = assay: Cytotoxicity against human HepG2 cells after 24 hrs by MTT assay; type: functional, cell-based; summary of the method: as §2
Salmonella typhi [20] = assay: Antimicrobial activity against Salmonella typhi ATCC 23564 after 24 hrs by broth micro serial dilution method; type: functional, Salmonella enterica subsp. enterica serovar Typhi; details: Salmonella enterica, ATCC 23564, 24 h
Aspergillus niger [21] = assay: Antifungal activity against Aspergillus niger MTCC 1108 assessed as zone of inhibition at 40 uM after 48 hrs by disc diffusion method; type: functional; details: MTCC 1108, 48 h, read-out: IZ; summary of the method: as §3
Staphylococcus aureus [22] = assay: Antimicrobial activity against Staphylococcus aureus ATCC 11632 after 24 hrs by broth micro serial dilution method; type: functional; details: ATCC 11632, 24 h; summary of the method: as §4
Aspergillus niger [23] = assay: Antifungal activity against Aspergillus niger MTCC 1108 after 48 hrs; type: functional; details: MTCC 1108, 48 h
Trichoderma viride [24] = assay: Antifungal activity against Trichoderma viride MTCC 1107 assessed as zone of inhibition at 40 uM after 48 hrs by disc diffusion method; type: functional; details: MTCC 1107, 48 h, read-out: IZ; summary of the method: as §3
Curvularia lunata [25] = assay: Antifungal activity against Curvularia lunata MTCC 581 assessed as zone of inhibition at 40 uM after 48 hrs by disc diffusion method; type: functional; details: MTCC 581, 48 h, read-out: IZ; summary of the method: as §3
Aspergillus niger [26] = assay: Antifungal activity against Aspergillus niger MTCC 1108 assessed as zone of inhibition at 80 uM after 48 hrs by disc diffusion method; type: functional; details: MTCC 1108, 48 h, read-out: IZ; summary of the method: as §3
Mus musculus = assay: Antiinflammatory activity in mouse assessed as inhibition of carrageenan-induced increase in paw volume at 200 mg/kg administered 1 hr prior to carrageenan challenge measured after 3 hrs relative to control; type: functional
Summary of the method: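 Mice were fasted 2 h and placed in groups of five. Controls received saline i.p. Phenylbutazone was given at 100 mg/kg i.p., curcumin at 200 mg/kg i.p., and derivatives at 200 mg/kg. After 1 h, 0.1 mL of 1% carrageenan in saline was injected subplantar into the right hind paw. Paw volume was followed by plethysmometer for 3 h, and % inhibition was calculated as (Vc − Vt)/Vc × 100.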

Trichoderma viride [27] = assay: Antifungal activity against Trichoderma viride MTCC 1107 after 48 hrs; type: functional; details: MTCC 1107, 48 h
Salmonella typhi [28] = assay: Antimicrobial activity against Salmonella typhi ATCC 23564 assessed as diameter of inhibition zone at 20 uM after 24 hrs by Kirby -Baur disc diffusion method; type: functional, Salmonella enterica subsp. enterica serovar Typhi; details: Salmonella enterica, ATCC 23564, 24 h; read-out: DIZ
Aspergillus flavus [29] = assay: Antifungal activity against Aspergillus flavus MTCC 1021 after 48 hrs; type: functional; details: MTCC 1021, 48 h
Trichoderma viride [30] = assay: Antifungal activity against Trichoderma viride MTCC 1107 assessed as zone of inhibition at 80 uM after 48 hrs by disc diffusion method; type: functional; details: MTCC 1107, 48 h, read-out: IZ; summary of the method: as §3
Trichoderma viride [31] = assay: Antifungal activity against Trichoderma viride MTCC 1107 assessed as zone of inhibition at 20 uM after 48 hrs by disc diffusion method; type: functional; details: MTCC 1107, 48 h, read-out: IZ; summary of the method: as §3
Curvularia lunata [32] = assay: Antifungal activity against Curvularia lunata MTCC 581 assessed as zone of inhibition at 80 uM after 48 hrs by disc diffusion method; type: functional; details: MTCC 581, 48 h, read-out: IZ; summary of the method: as §3
Curvularia lunata [33] = assay: Antifungal activity against Curvularia lunata MTCC 581 assessed as zone of inhibition at 20 uM after 48 hrs by disc diffusion method; type: functional; details: MTCC 581, 48 h, read-out: IZ; summary of the method: as §3
Staphylococcus aureus [34] = assay: Antimicrobial activity against Staphylococcus aureus ATCC 11632 assessed as diameter of inhibition zone at 40 uM after 24 hrs by Kirby -Baur disc diffusion method; type: functional; details: ATCC 11632, 24 h, read-out: DIZ; summary of the method: as §1
Escherichia coli [35] = assay: Antimicrobial activity against Escherichia coli ATCC 35218 assessed as diameter of inhibition zone at 80 uM after 24 hrs by Kirby -Baur disc diffusion method; type: functional; details: ATCC 35218, 24 h, read-out: DIZ; summary of the method: as §1
Salmonella typhi [36] = assay: Antimicrobial activity against Salmonella typhi ATCC 23564 assessed as diameter of inhibition zone at 80 uM after 24 hrs by Kirby -Baur disc diffusion method; type: functional, Salmonella enterica subsp. enterica serovar Typhi; details: Salmonella enterica, ATCC 23564, 24 h; read-out: DIZ
QG-56 = assay: Cytotoxicity against human QG56 cells after 24 hrs by MTT assay; type: functional, cell-based; summary of the method: as §2

## COc1ccc(NS(=O)(=O)c2ccc(/N=C(\C=C\c3ccc(O)c(OC)c3)CC(/C=C/c3ccc(O)c(OC)c3)=N/c3ccc(S(=O)(=O)Nc4ccc(OC)nn4)cc3)cc2)nn1
Pseudomonas aeruginosa [1]
  zone of inhibition at 40 µM: 19 mm
Escherichia coli [2]
  zone of inhibition at 40 µM: 17 mm
HCT-116
  IC50: 25 µM
Pseudomonas aeruginosa [3]
  zone of inhibition at 20 µM: 12 mm
Staphylococcus aureus [4]
  zone of inhibition at 20 µM: 11 mm
Aspergillus niger [5]
  zone of inhibition at 20 µM: 8 mm
Escherichia coli [6]
  MIC: 40 µM (≈ 35.7 µg/mL)
Curvularia lunata [7]
  MIC: 20 µM (≈ 17.9 µg/mL)
HeLa
  IC50: 50 µM
Bacillus cereus [8]
  zone of inhibition at 80 µM: 22 mm
Aspergillus flavus [9]
  zone of inhibition at 80 µM: 13 mm
Salmonella typhi [10]
  zone of inhibition at 40 µM: 19 mm
Bacillus cereus [11]
  zone of inhibition at 20 µM: 13 mm
Pseudomonas aeruginosa [12]
  MIC: 40 µM (≈ 35.7 µg/mL)
Aspergillus flavus [13]
  zone of inhibition at 20 µM: 9 mm
Pseudomonas aeruginosa [14]
  zone of inhibition at 80 µM: 22 mm
Aspergillus flavus [15]
  zone of inhibition at 40 µM: 11 mm
Bacillus cereus [16]
  MIC: 40 µM (≈ 35.7 µg/mL)
Staphylococcus aureus [17]
  zone of inhibition at 80 µM: 21 mm
Bacillus cereus [18]
  zone of inhibition at 40 µM: 17 mm
Escherichia coli [19]
  zone of inhibition at 20 µM: 14 mm
HepG2
  IC50: 50 µM
Salmonella typhi [20]
  MIC: 40 µM (≈ 35.7 µg/mL)
Aspergillus niger [21]
  zone of inhibition at 40 µM: 10 mm
Staphylococcus aureus [22]
  MIC: 40 µM (≈ 35.7 µg/mL)
Aspergillus niger [23]
  MIC: 40 µM (≈ 35.7 µg/mL)
Trichoderma viride [24]
  zone of inhibition at 40 µM: 16 mm
Curvularia lunata [25]
  zone of inhibition at 40 µM: 15 mm
Aspergillus niger [26]
  zone of inhibition at 80 µM: 12 mm
Mus musculus
  inhibition in vivo at 200 mg/kg: 33.8%
Trichoderma viride [27]
  MIC: 20 µM (≈ 17.9 µg/mL)
Salmonella typhi [28]
  zone of inhibition at 20 µM: 14 mm
Aspergillus flavus [29]
  MIC: 80 µM (≈ 71.4 µg/mL)
Trichoderma viride [30]
  zone of inhibition at 80 µM: 19 mm
Trichoderma viride [31]
  zone of inhibition at 20 µM: 12 mm
Curvularia lunata [32]
  zone of inhibition at 80 µM: 18 mm
Curvularia lunata [33]
  zone of inhibition at 20 µM: 12 mm
Staphylococcus aureus [34]
  zone of inhibition at 40 µM: 19 mm
Escherichia coli [35]
  zone of inhibition at 80 µM: 19 mm
Salmonella typhi [36]
  zone of inhibition at 80 µM: 21 mm
QG-56
  IC50: 50 µM
